Laboratory results: ChEMBL document CHEMBL1157968, “Chemical and cytotoxic constituents from the leaves of Cinnamomum kotoense” (2006)

Experiments:
Type in all cases: functional
HeLa [1] = assay: Cell cycle arrest in human HeLa cells assessed as G1 phase accumulation at 50 uM after 24 hrs by FACS
Procedure, shortened: (§1)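 HeLa cells seeded 5 × 10^5 per dish 48 h ahead in DMEM with 10% FCS, then exposed to compound for 24 h (DMSO 0.1% final). Adherent and floating cells pooled, fixed in PBS-MeOH (1:2) at 4 °C for at least 18 h, and stained with PI (50 µg/mL) plus RNase A for 30 min at room temperature. Flow cytometry at 488 nm excitation, doublets gated out; phase percentages taken from DNA histograms.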

HeLa [2] = assay: Cell cycle arrest in human HeLa cells assessed as G2/M phase accumulation at 50 uM after 24 hrs by FACS; procedure, shortened: as §1
HeLa [3] = assay: Induction of apoptosis in human HeLa cells assessed as increase caspase 3/7 activities at 100 uM after 6 hrs by FACS relative to control
Procedure, shortened: (§2)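 After 3–24 h exposure at 100 µM, HeLa cells were trypsinized. 1 × 10^6 cells in DMEM were mixed 1:1 with Z-DEVD-R110 substrate reagent and incubated 1 h at 37 °C, then washed. Released R110 read per cell by flow cytometry (ex 488/em 520 nm) and expressed as fold over untreated cells. At least three runs.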

HeLa [4] = assay: Cell cycle arrest in human HeLa cells pretreated with 10 uM Dexamethasone for 1 hr assessed as subG1 phase accumulation at 100 uM after 24 hrs by FACS
Procedure, shortened: (§3)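 HeLa cells pretreated for 1 h with the listed agent (10 mM GSH ethyl ester, 10 µM dexamethasone, 10 µM pifithrin, 100 µM Boc-Asp(OMe)-fmk or 5 µM cyclosporin A), then given 100 µM compound for 24 h. Cells fixed in PBS-MeOH, stained with PI/RNase and analysed by flow cytometry for DNA content. At least three experiments, one representative shown.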

HeLa [5] = assay: Cell cycle arrest in human HeLa cells pretreated with 5 uM cyclosporin A for 1 hr assessed as G2/M phase accumulation at 100 uM after 24 hrs by FACS; procedure, shortened: as §3
HeLa [6] = assay: Induction of apoptosis in human HeLa cells assessed as number of cells with decreased mitochondrial membrane potential at 100 uM after 6 hrs by measuring rhodamine 123 fluorescence intensity; set-up: scale not given: the % may be the effect or the level left
Procedure, shortened: (§4)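 Cells in DMEM/10% FCS, medium renewed at 80% confluence, then 100 µM agent (0.1% DMSO final) for 1–24 h. Stained with 5 µM rhodamine 123 for 30 min in the dark, washed, trypsinized and resuspended in PBS; flow cytometry, percentage of cells with weak rhodamine 123 staining (reduced ΔΨm); at least three experiments, representative shown.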

HeLa [7] = assay: Cell cycle arrest in human HeLa cells assessed as S phase accumulation at 25 50 after 24 hrs by FACS; procedure, shortened: as §1
HeLa [8] = assay: Induction of apoptosis in human HeLa cells assessed as number of cells with decreased mitochondrial membrane potential at 100 uM after 3 hrs by measuring rhodamine 123 fluorescence intensity; set-up: scale not given: the % may be the effect or the level left; procedure, shortened: as §4
HeLa [9] = assay: Cell cycle arrest in human HeLa cells pretreated with 10 uM pifithrin-alpha for 1 hr assessed as subG1 phase accumulation at 100 uM after 24 hrs by FACS; procedure, shortened: as §3
HeLa [10] = assay: Induction of apoptosis in human HeLa cells assessed as increase in intracellular peroxide level at 100 uM after 24 hrs by FACS relative to untreated control
Procedure, shortened: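 HeLa cells at 80% confluence were refed and exposed to 100 µM for 1, 3 or 24 h. They were loaded with 10 µM DCFH-DA for 30 min in the dark, trypsinized and resuspended in PBS. DCF fluorescence was measured by flow cytometry and expressed as fold versus untreated cells. At least three experiments.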

HeLa [11] = assay: Cell cycle arrest in human HeLa cells pretreated with 100 uM Boc-Asp(OMe)-fmk for 1 hr assessed as subG1 phase accumulation at 100 uM after 24 hrs by FACS; procedure, shortened: as §3
HeLa [12] = assay: Cell cycle arrest in human HeLa cells pretreated with 5 uM cyclosporin A for 1 hr assessed as S phase accumulation at 100 uM after 24 hrs by FACS; procedure, shortened: as §3
HeLa [13] = assay: Induction of apoptosis in human HeLa cells assessed as increase caspase 3/7 activities at 100 uM after 9 hrs by FACS relative to control; procedure, shortened: as §2
HeLa [14] = assay: Induction of apoptosis in human HeLa cells assessed as increase in intracellular glutathione-depleted cell population at 100 uM after 24 hrs by FACS
Procedure, shortened: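 HeLa cells at 80% confluence got fresh medium and were exposed for 24 h. Adherent and floating cells were pooled, adjusted to (1-2) × 10^6/mL and stained with 25 µM CMF-DA for 30 min at 37 °C. After washing, flow cytometry scored the percentage of GSH-negative cells. At least three experiments.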

HeLa [15] = assay: Cell cycle arrest in human HeLa cells pretreated with 10 uM pifithrin-alpha for 1 hr assessed as G1 phase accumulation at 100 uM after 24 hrs by FACS; procedure, shortened: as §3
HeLa [16] = assay: Induction of apoptosis in human HeLa cells pretreated with 100 uM Boc-Asp(OMe)-fmk for 1 hr at 100 uM after 24 hrs by TUNEL assay
Procedure, shortened: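 HeLa in DMEM/10% FCS, untreated or pretreated 1 h with listed inhibitor, then 100 µM agent (0.1% DMSO final) for 24 h. Pooled cells fixed in 1% paraformaldehyde (30 min, 4 °C), 70% EtOH (30 min, −20 °C); strand breaks labelled with TdT/fluorescein-BrdUTP (1 h, 37 °C), PI/RNase counterstain; flow cytometry, % apoptotic cells; ≥3 experiments.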

HeLa [17] = assay: Cell cycle arrest in human HeLa cells assessed as G2/M phase accumulation at 100 uM after 24 hrs by FACS; procedure, shortened: as §1
HeLa [18] = assay: Cell cycle arrest in human HeLa cells pretreated with 10 uM pifithrin-alpha for 1 hr assessed as G2/M phase accumulation at 100 uM after 24 hrs by FACS; procedure, shortened: as §3
HeLa [19] = assay: Induction of apoptosis in human HeLa cells assessed as increase in intracellular nitric oxide level at 100 uM after 3 hrs by FACS relative to untreated control
Procedure, shortened: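 HeLa cells at 80% confluence were exposed to 100 µM for 1, 3 or 24 h and then stained with 1 µM DAF-2 for 10 min in the dark. After trypsinization, DAF-2 fluorescence was measured by flow cytometry and taken as fold versus untreated cells. At least three experiments.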

HeLa [20] = assay: Cell cycle arrest in human HeLa cells pretreated with 5 uM cyclosporin A for 1 hr assessed as subG1 phase accumulation at 100 uM after 24 hrs by FACS; procedure, shortened: as §3
HeLa [21] = assay: Induction of apoptosis in human HeLa cells assessed as increase caspase 3/7 activities at 100 uM after 3 hrs by FACS relative to control; procedure, shortened: as §2
HeLa [22] = assay: Cell cycle arrest in human HeLa cells assessed as G1 phase accumulation at 25 uM after 24 hrs by FACS; procedure, shortened: as §1

CCCCCCCCCCCCC/C=C(/C(=O)OC)[C@@H](O)C(C)=O [SECOKOTOMOLIDE A]
Activity (HeLa [1]): 50.8%
Activity (HeLa [2]): 29%
fold change (FC) (HeLa [3]): 5.9
Activity (HeLa [4]): 47.7%
Activity (HeLa [5]): 38.2%
Activity (HeLa [6]): 23%
Activity (HeLa [7]): 20.3%
Activity (HeLa [8]): 2.2%
Activity (HeLa [9]): 40.9%
fold change (FC) (HeLa [10]): 3.9
Activity (HeLa [11]): 74.8%
Activity (HeLa [12]): 14.4%
fold change (FC) (HeLa [13]): 9.9
Activity (HeLa [14]): 98%
Activity (HeLa [15]): 51.3%
Activity (HeLa [16]): 39%
Activity (HeLa [17]): 31%
Activity (HeLa [18]): 0%
fold change (FC) (HeLa [19]): 2.1
Activity (HeLa [20]): 61.2%
fold change (FC) (HeLa [21]): 3.5
Activity (HeLa [22]): 55.2%
